Rows were chosen to be rich in hits. Some 3.2% of all compounds tested hit in one or more screens of this group.
TRPML3 ag – human TRPML3 channel agonists, primary screen, cell-based, HEK293 TRPML3-YFP, Fluo-8 calcium fluorescence, 3 µM. 100% = the carbachol control signal. AID 1448, 2008. Mucolipin-3 (Homo sapiens), Q8TDD5. actives 0.29% (n = 220,000). activation, % at 3 µM;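 active means activation above its plate's cutoff, the mean activation of the plate's test wells plus 3 SD, cut at about 12% in these data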;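 further: 0% = DMSO only wells and 100% = carbachol wells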
Target sequence (Q8TDD5 whole entry, looked up): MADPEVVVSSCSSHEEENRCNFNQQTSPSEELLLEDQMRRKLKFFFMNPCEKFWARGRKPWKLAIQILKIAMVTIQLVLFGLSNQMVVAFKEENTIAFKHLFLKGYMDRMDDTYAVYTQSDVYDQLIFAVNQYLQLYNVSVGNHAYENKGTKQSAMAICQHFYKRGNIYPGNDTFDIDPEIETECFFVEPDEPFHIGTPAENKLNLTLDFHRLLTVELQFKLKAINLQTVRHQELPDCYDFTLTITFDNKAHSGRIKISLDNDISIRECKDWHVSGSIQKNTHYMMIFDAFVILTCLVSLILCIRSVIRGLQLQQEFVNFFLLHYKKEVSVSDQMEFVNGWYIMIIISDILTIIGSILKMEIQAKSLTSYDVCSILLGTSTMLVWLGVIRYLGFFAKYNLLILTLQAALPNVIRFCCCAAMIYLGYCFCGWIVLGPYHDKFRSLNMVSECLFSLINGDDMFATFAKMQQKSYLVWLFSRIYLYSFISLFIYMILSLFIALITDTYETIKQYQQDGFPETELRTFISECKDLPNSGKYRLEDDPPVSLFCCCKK
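Test system: TRPML3-YFP stable HEK293 cells. Doses: single point at 3 µM. Incubation: dye loading 1 h 37 °C then 30 min ambient, 125 s read. Signal: Fluo-8 calcium dye fluorescence, ex 470-495, em 515-575 nm. Measure: percent activation from peak-to-basal fluorescence ratio, scaled between DMSO and carbachol.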
CHO parental Ca – ATP-evoked calcium signal inhibitors, parental CHO, primary screen, counter-screen for OX1R antagonist project, cell-based, fluorescence, Fluo-8 calcium dye | actives 0.63% (n = 330,000) | inhibition, % at 5.6 µM | parental CHO-K1, ATP-induced calcium, Fluo-8 fluorescence;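 active means inhibition above that plate's mean sample inhibition plus 3 SD, cut at about 26% in these data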;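 further: 0% = ATP-challenged DMSO wells and 100% = DMSO wells without ATP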
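Material: Parental CHO cells | Reagent: ATP | Compound dosing: Single nominal dose of 5.6 µM per compound | Detection: Intracellular calcium via Fluo-8 no-wash fluorescent dye | Read-out: % inhibition of ATP-induced calcium mobilization | Benchmarks: Low control ATP plus DMSO, high control DMSO only | Replicates: Singlicate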
zfTRPN1 agonist – zebrafish TRPN1 channel agonists, primary screen, cell-based, HEK293, calcium fluorescence | HEK293 zebrafish TRPN1-YFP, Fluo-8 calcium fluorescence; 100% = response to 87 µM carbachol | activation, % at 3 µM | actives 0.18% (n = 220,000) | AID 1424, 2008;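 active means activation above its plate's cutoff, the mean activation of test wells on that plate plus 3 SD, cut at about 19% in these data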;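 further: 0% = DMSO alone and 100% = 87 µM carbachol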
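Material: zebrafish TRPN1-YFP in HEK293 cells. Doses: one dose of 3 µM, 0.3% DMSO. Incubation: dye 1 h 37 °C plus 30 min RT. Measured by: intracellular calcium fluorescence with Fluo-8.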
OX1R antag-1 – antagonists of human orexin 1 receptor (OX1R); inhibition, % at 6.6 µM; Orexin/Hypocretin receptor type 1 (Homo sapiens), O43613; actives 1.8% (n = 330,000); AID 485270, 2010; OX1R-expressing cells, FRET antagonist read-out; in the data active means inhibition mostly above about 38%, no sharp cut-off; inactive means mostly below about 40%;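 further: 0% = agonist challenge alone and 100% = reference antagonist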
OX1R antag-2 – OX1R (HCRTR1) antagonists, primary screen, fluorescence, CHO/OX1R cells, Fluo-8 calcium, orexin A; Orexin/Hypocretin receptor type 1 (Homo sapiens), O43613; Fluo-8 calcium fluorescence; actives 0.43% (n = 330,000); inhibition, % at 5 µM;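 active means inhibition above its plate's threshold, mean inhibition of all tested compounds on the plate plus 3 SD, cut at about 37% in these data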;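 further: 0% = orexin A challenge wells and 100% = SB-334867-A antagonist wells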
GPR7 antag – GPR7 receptor antagonists, primary screen, cell-based, fluorescence, single concentration; GPR7-expressing cells, fluorescence antagonist assay; actives 1.1% (n = 290,000); inhibition, % at 4.4 µM; AID 1861, 2009; Neuropeptides B/W receptor type 1 (Homo sapiens), P48145; in the data active means inhibition above about 16%, passing the limit was not always enough;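 further: cells stimulated with the agonist NPW; 0% = agonist with vehicle and 100% = vehicle without agonist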
GPR7 antag conf – GPR7 receptor antagonists, confirmation, cell-based, fluorescence, single concentration | shares compounds with GPR7 antag | GPR7-expressing cells, calcium fluorescence antagonist mode | inhibition, % at 4.4 µM | actives 52% (n = 2,400) | AID 1952, 2009; in the data active means inhibition above about 24%;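 further: stimulated with the GPR7 agonist NPW; 0% = agonist plus vehicle and 100% = vehicle alone without agonist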
MCHR1 antagonist – MCHR1 antagonists in cells, counter-screen for GPR7 antagonist project, cell-based, fluorescence, human. shares compounds with GPR7 antag. MCHR1-expressing cells, fluorescence antagonist assay. inhibition, % at 4.4 µM. actives 62% (n = 2,400). AID 2148, 2009; in the data active means inhibition above about 22%;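 further: 0% = vehicle with agonist and 100% = vehicle without agonist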
An asterisk follows results filed as active.

Results for CC(C)C(c1nnnn1Cc1cccs1)N1CCN(C2CCCC2)CC1 (stereo unspecified) ?
TRPML3 ag: -0.8; CHO parental Ca: -14.1; zfTRPN1 agonist: 0.6; OX1R antag-1: 25.5; OX1R antag-2: -21.0; GPR7 antag: 33.6*; GPR7 antag conf: 17.4; MCHR1 antagonist: 14.3

Results for CC1(C)C(=O)Nc2ccccc2N1C(=O)COC(=O)c1ccc([N+](=O)[O-])o1 ?
CHO parental Ca: -9.7; OX1R antag-1: 25.8; OX1R antag-2: 6.5

How did Oc1ccc(Br)cc1/C=N/n1c(-c2ccccc2)n[nH]c1=S do in these assays?
CHO parental Ca: 1.1; OX1R antag-1: 0.5; OX1R antag-2: -8.7; GPR7 antag: -5.7

Results for O=[N+]([O-])c1ccc(NCCOc2ccccc2Cl)nc1 ?
CHO parental Ca: -7.3; OX1R antag-1: 8.1; OX1R antag-2: -16.2; GPR7 antag: 15.5

How did Cc1cc(N2CCCCC2)nc(N)n1 do in these assays?
TRPML3 ag: 11.2; CHO parental Ca: 1.7; zfTRPN1 agonist: 10.9; OX1R antag-1: 6.5; OX1R antag-2: -15.2; GPR7 antag: 42.7*; GPR7 antag conf: 53.3*; MCHR1 antagonist: 75.2*

How did O=C(Cn1[nH]c(=O)c2ccccc2c1=O)NNC(=O)c1ccccc1 do in these assays?
TRPML3 ag: 1.0; CHO parental Ca: -13.7; zfTRPN1 agonist: 2.0; OX1R antag-1: -4.6; OX1R antag-2: -12.6; GPR7 antag: 2.3

How did CC(C)NS(=O)(=O)c1ccc(NC(=O)C(C)Oc2ccc(C(=O)c3ccccc3)cc2)cc1 (stereo unspecified) do in these assays?
TRPML3 ag: 20.9*; CHO parental Ca: 68.3*; zfTRPN1 agonist: 50.4*; OX1R antag-1: 4.6; OX1R antag-2: 93.3*; GPR7 antag: 90.9*; GPR7 antag conf: 91.5*; MCHR1 antagonist: 95.9*

How did CC(=O)OCCCNc1cc(Sc2nc3ccccc3s2)c2nonc2c1[N+](=O)[O-] do in these assays?
TRPML3 ag: 0.9; CHO parental Ca: 7.3; zfTRPN1 agonist: 1.5; OX1R antag-1: 29.6; OX1R antag-2: -0.6; GPR7 antag: -5.8

What do the screens show for `NS(=O)(=O)c1ccc(CCNC(=O)c2cc([N+](=O)[O-])ccc2N2CCOCC2)cc1`?
CHO parental Ca: 5.3; OX1R antag-1: 27.5; OX1R antag-2: 5.8

Results for O=S(=O)(c1ccc(F)cc1)N1CCN(CC2CC3C=CC2C3)CC1 (stereo unspecified) ?
CHO parental Ca: -2.9; OX1R antag-1: 0.4; OX1R antag-2: -24.6; GPR7 antag: -3.2

Results for CC(Oc1ccc(Cl)cc1)C(=O)Nc1ccc(S(=O)(=O)Nc2nccs2)cc1 (stereo unspecified) ?
CHO parental Ca: 7.0; OX1R antag-1: -23.3; OX1R antag-2: 13.6; GPR7 antag: 23.6*; GPR7 antag conf: 19.9; MCHR1 antagonist: 2.8

What do the screens show for `CCN=C1S/C(=C\c2cc(Br)c(O)c(OC)c2)C(=O)N1CC`?
GPR7 antag: -29.7

Results for CN1C(=O)C(CC(=O)Nc2ccc(F)cc2)N(CCCc2ccccc2)C1=S (stereo unspecified) ?
TRPML3 ag: 5.4; CHO parental Ca: 3.9; zfTRPN1 agonist: 5.8; OX1R antag-1: 52.4; OX1R antag-2: 47.7*; GPR7 antag: 26.5*; GPR7 antag conf: 23.8*; MCHR1 antagonist: 41.1*

Screening data deposited in PubChem BioAssay by The Scripps Research Institute Molecular Screening Center.
